Experimental findings from ChEMBL document CHEMBL1143924, “Discovery of 2-amino-6-carboxamidobenzothiazoles as potent Lck inhibitors” (Bioorg Med Chem Lett, 2008) are described below.

Format in all cases: functional, cell-based
Assay [1] has as its system BaF3. As to the kind of experiment: Antiproliferative activity against Lck transformed mouse BaF3 cells after 48 hrs by luciferase assay. The settings on record: BaF3, 48 h. A digest of the protocol: (§1)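 BaF3 cells transformed with the named kinase, 25,000 cells per well, exposed to serial inhibitor dilutions or DMSO for 48 h. Luciferase expression, read by Bright-Glo luminescence, served as the measure of proliferation/survival.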

The test system of assay [2] is Jurkat. As to the kind of experiment: Inhibition of phorbol myristate acetate and ionomycin induced IL2 promoter activity in human Jurkat cells after 5 hrs. In a few lines:
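Jurkat IL-2 promoter-luciferase cells, 50,000 per well, stimulated with PMA plus ionomycin, added as an equal volume of solution containing PMA at 40 ng/mL (concentration before mixing). IL-2 promoter activity read as luciferase signal by Bright-Glo.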

Assay [3] relates to Jurkat. Briefly: Inhibition of ant-CD3+CD28 antibodies induced IL2 promoter activity in human Jurkat cells after 5 hrs. A digest of the protocol: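 Wells coated with anti-mouse IgG in sodium bicarbonate buffer, then loaded with OKT3 (mouse anti-human CD3) and mouse anti-human CD28 antibodies, then washed. Jurkat cells carrying IL-2 promoter-driven luciferase, 100,000 per well, incubated 5 h on the bound antibodies. Luciferase read-out by Bright-Glo.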

Assay [4] deals with BaF3. Briefly: Antiproliferative activity against Sky transformed mouse BaF3 cells. In a few lines: as §1
The subject of assay [5] is BaF3. Briefly: Antiproliferative activity against Src transformed mouse BaF3 cells. A digest of the protocol:
as §1

In assay [6] the test system is BaF3. As to the kind of experiment: Antiproliferative activity against InsR transformed mouse BaF3 cells. In a few lines:
as §1

Assay [7] has as its system BaF3. Briefly: Antiproliferative activity against KDR transformed mouse BaF3 cells. A digest of the protocol: as §1
Assay [8] has as its system BaF3. Briefly: Antiproliferative activity against FGFR3 transformed mouse BaF3 cells. A digest of the protocol: as §1
The subject of assay [9] is BaF3. Briefly: Antiproliferative activity against Lyn transformed mouse BaF3 cells. A digest of the protocol:
as §1

Assay [10] deals with BaF3. Briefly: Antiproliferative activity against Alk transformed mouse BaF3 cells. A digest of the protocol: as §1
The test system of assay [11] is BaF3. Briefly: Antiproliferative activity against FLT3 transformed mouse BaF3 cells. In a few lines:
as §1

Assay [12] relates to BaF3. Briefly: Antiproliferative activity against JAK3 transformed mouse BaF3 cells. In a few lines:
as §1

For orientation: IC50 means the point on the concentration scale where inhibition reaches its midpoint. Low readings indicate greater potency, high ones weaker potency. Regarding `CCNC(=O)Nc1nc2ccc(C(=O)Nc3cc(C(=O)Nc4cccc(C(F)(F)F)c4)ccc3C)cc2s1`, in the assay on BaF3 [1], the IC50 worked out at 118 nM. The same measure, in the same setting: as for `CCNC(=O)N(C)c1nc2ccc(C(=O)Nc3cc(NC(=O)c4cccc(C(F)(F)F)c4)ccc3C)cc2s1`, the figure is more than 10000 nM; as for `Cc1ccc(C(=O)Nc2cccc(C(F)(F)F)c2)cc1NC(=O)c1ccc2nc(NC(=O)NC3CCCC3)sc2c1`, 139 nM. As to `Cc1ccc(NC(=O)c2cccc(C(F)(F)F)c2)cc1NC(=O)c1ccc2nc(NC(=O)NC3CCCC3)sc2c1`, the IC50 is 16 nM with BaF3 [1], 812 nM in the assay on Jurkat [2] and 62 nM in the assay on Jurkat [3]. Compound `Cc1ccc(NC(=O)c2cccc(C(F)(F)F)c2)cc1NC(=O)c1ccc2nc(NCCCN3CCOCC3)sc2c1` yielded a concentration for half-maximal inhibition (IC50) with BaF3 [1] of 78 nM.

On to `CNC(=O)Nc1nc2ccc(C(=O)Nc3cc(NC(=O)c4cccc(C(F)(F)F)c4)ccc3C)cc2s1`, for which the IC50 in the assay on BaF3 [4] was found to be 1100 nM; in the assay on BaF3 [1] it was 21 nM; in the assay with BaF3 [5], 301 nM; in the assay on BaF3 [6], 1280 nM; in the assay on BaF3 [7] it was 1610 nM; with BaF3 [8] it was 1980 nM. The IC50 amounted to 94 nM in the assay on BaF3 [9], 1630 nM in the assay with BaF3 [10], 3140 nM in the assay on BaF3 [11] and 5010 nM in the assay with BaF3 [12]. Take `Cc1ccc(NC(=O)c2cccc(C(F)(F)F)c2)cc1NC(=O)c1ccc2nc(N(C)C(=O)OC(C)(C)C)sc2c1`: in the assay on BaF3 [1], it took 955 nM to reach half-maximal inhibition (IC50). Still for that read-out and setting: as for `CCNC(=O)Nc1nc2ccc(C(=O)Nc3cc(NC(=O)c4cc(F)cc(C(F)(F)F)c4)ccc3C)cc2s1`, the figure is 7 nM; as for `Cc1ccnc(Nc2nc3ccc(C(=O)Nc4cc(NC(=O)c5cccc(C(F)(F)F)c5)ccc4C)cc3s2)c1`, 16 nM. Regarding `Cc1ccc(NC(=O)c2cccc(C(F)(F)F)c2)cc1NC(=O)c1ccc2nc(NC(=O)OC(C)C)sc2c1`, the IC50 in the assay on BaF3 [4] amounted to 2440 nM; with BaF3 [1] it was 30 nM; with BaF3 [5], 517 nM; in the assay with BaF3 [6] it was 13500 nM; in the assay with BaF3 [7], 3280 nM; with BaF3 [8], 12600 nM. Moreover, the half-inhibitory concentration (IC50) with BaF3 [9] is 268 nM; with BaF3 [10], 6110 nM; in the assay with BaF3 [11], more than 10000 nM; in the assay on BaF3 [12], more than 10000 nM.

On to `Cc1ccc(NC(=O)c2cccc(C(F)(F)F)c2)cc1NC(=O)c1ccc2nc(NCCCN(C)C)sc2c1`, for which the IC50 in the assay on BaF3 [1] was 81 nM. As to `CCNC(=O)Nc1nc2ccc(C(=O)Nc3cc(NC(=O)c4cccc(Cl)c4)ccc3C)cc2s1`, in the assay on BaF3 [1], the IC50 worked out at 104 nM. The same measure, in the same setting: the same measure for `Cc1cc(Nc2nc3ccc(C(=O)Nc4cc(NC(=O)c5cccc(C(F)(F)F)c5)ccc4C)cc3s2)no1`: 8 nM; for `CCNC(=O)Nc1nc2ccc(C(=O)Nc3cc(NC(=O)c4cccc(C)c4)ccc3C)cc2s1`: 112 nM.

As to `COCCOC(=O)Nc1nc2ccc(C(=O)Nc3cc(NC(=O)c4cccc(C(F)(F)F)c4)ccc3C)cc2s1`, the IC50 stood at 8 nM in the assay on BaF3 [1], 438 nM in the assay with Jurkat [2] and 12 nM with Jurkat [3]. On to `Cc1ccc(NC(=O)c2cccc(C(F)(F)F)c2)cc1NC(=O)c1ccc2nc(NC(=O)Oc3ccccc3)sc2c1`, for which the 50% inhibitory concentration (IC50) with BaF3 [1] was 112 nM. This lies in the sub-micromolar range. On the same count and under the same terms, as for `Cc1ccc(NC(=O)c2cccc(C(F)(F)F)c2)cc1NC(=O)c1ccc2nc(NC(=O)OC(C)(C)C)sc2c1`, the figure is 36 nM; as for `CCNC(=O)Nc1nc2ccc(C(=O)Nc3cc(NC(=O)c4ccc(C(C)(C)C)s4)ccc3C)cc2s1`, 12 nM. Still for that read-out and setting: as for `CCNC(=O)Nc1nc2ccc(C(=O)Nc3cc(NC(=O)c4ccnc(C(C)(C)C)c4)ccc3C)cc2s1`, the figure is 9 nM; as for `Cc1cc(Nc2nc3ccc(C(=O)Nc4cc(NC(=O)c5cccc(C(F)(F)F)c5)ccc4C)cc3s2)nc(C)n1`, 0.6 nM. As for `Cc1cc(C)nc(Nc2nc3ccc(C(=O)Nc4cc(NC(=O)c5cccc(C(F)(F)F)c5)ccc4C)cc3s2)n1`, in the assay with BaF3 [1], the half-maximal inhibitory concentration (IC50) was 53 nM. On the same count and under the same terms, as for `Cc1ccc(NC(=O)c2cccc(C(F)(F)F)c2)cc1NC(=O)c1ccc2nc(N)sc2c1`, the figure is 170 nM; as for `Cc1ccc(NC(=O)c2cccc(C(F)(F)F)c2)cc1NC(=O)c1ccc2nc(NC(=O)Nc3cccnc3)sc2c1`, 125 nM.

`COc1ccc(OC(=O)Nc2nc3ccc(C(=O)Nc4cc(NC(=O)c5cccc(C(F)(F)F)c5)ccc4C)cc3s2)cc1` yielded a concentration for half-maximal inhibition (IC50) in the assay on BaF3 [1] of 131 nM. On to `CCNC(=O)Nc1nc2ccc(C(=O)Nc3cc(NC(=O)c4cccc(OC)c4)ccc3C)cc2s1`, for which 158 nM corresponded to half-maximal inhibition in the assay on BaF3 [1] (IC50).

In the assay with BaF3 [1], `CCNC(=O)Nc1nc2ccc(C(=O)Nc3cc(NC(=O)c4cc(-n5cnc(C)c5)cc(C(F)(F)F)c4)ccc3C)cc2s1` displayed an IC50 of 15 nM. Regarding `CCNC(=O)Nc1nc2ccc(C(=O)Nc3cc(NC(=O)c4cccc(C(F)(F)F)c4)ccc3C)cc2s1`, the half-maximal inhibitory concentration (IC50) came to 16 nM in the assay on BaF3 [1], 373 nM in the assay on Jurkat [2] and 44 nM in the assay on Jurkat [3].

The compound `CCNC(=O)Nc1nc2ccc(C(=O)Nc3cc(NC(=O)c4cc(N5CCN(C)CC5)cc(C(F)(F)F)c4)ccc3C)cc2s1` displayed a half-maximal inhibitory concentration (IC50) with BaF3 [1] of 19 nM. This counts as double-digit nanomolar. On the same count and under the same terms, the same measure for `Cc1cc(Br)c(NC(=O)c2cccc(C(F)(F)F)c2)cc1NC(=O)c1ccc2nc(NCCN3CCOCC3)sc2c1`: 2100 nM; for `Cc1ccc(NC(=O)c2cccc(C(F)(F)F)c2)cc1NC(=O)c1ccc2nc(NC(=O)Nc3ccccc3)sc2c1`: 94 nM; for `Cc1ccc(NC(=O)c2cccc(C(F)(F)F)c2)cc1NC(=O)c1ccc2nc(NCCN3CCN(C)CC3)sc2c1`: 58 nM.

On to `COC(=O)Nc1nc2ccc(C(=O)Nc3cc(NC(=O)c4cccc(C(F)(F)F)c4)ccc3C)cc2s1`, for which the IC50 in the assay with BaF3 [1] was found to be 30 nM; in the assay on Jurkat [2], 851 nM; in the assay on Jurkat [3], 36 nM. Consider `CCNC(=O)Nc1nc2ccc(C(=O)Nc3cc(NC(=O)c4ccc(Cl)c(C(F)(F)F)c4)ccc3C)cc2s1`, for which half-maximal inhibition in the assay on BaF3 [1] (IC50) required 50 nM.

The compound `Cc1ccc(NC(=O)c2cccc(C(F)(F)F)c2)cc1NC(=O)c1ccc2nc(Nc3cnccn3)sc2c1` came in with an IC50 in the assay on BaF3 [1] of 4 nM.
